Measurements taken from ChEMBL document CHEMBL1146511, “Cytotoxic compounds from Mundulea chapelieri from the Madagascar Rainforest” (J Nat Prod, 2004).
Values after ≈ are worked out from the molar mass of the structure shown.

system: A2780; assay: Cytotoxicity against human A2780 cells; format: functional, cell-based
Summary of the method: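 A2780 human ovarian cancer cells; growth-inhibition assay run per an earlier published protocol, with actinomycin D as positive control; value is the concentration that inhibited growth by 50% (IC50).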

First: CC1(C)C=Cc2c(c3c(c4c2O[C@H](c2ccccc2)CC4=O)OC(C)(C)C=C3)O1
Second: CC1(C)C=Cc2c(c3c(c4c2O[C@H](c2ccccc2)[C@@H](O)C4=O)OC(C)(C)C=C3)O1
The IC50 of the first is 1.6-fold higher: 33 µg/mL (≈ 85 µM) for the first, 20 µg/mL (≈ 49.4 µM) for the second.

First: C=C[C@@]1(C)C[C@@H](OC(C)=O)[C@H](C(C)(C)O)C[C@@H]1C(=C)C
Second: C=C(C)[C@H]1Cc2c(ccc3c2O[C@@H]2COc4cc(OC)c(OC)cc4[C@]2(O)C3=O)O1 [ROTENOLONE]
The IC50 of the first is 34-fold higher: 17 µg/mL (≈ 60.6 µM) for the first, 0.5 µg/mL (≈ 1.22 µM) for the second.

`COc1cc(OC)c2c(c1CC=C(C)C)O[C@H](c1ccccc1)CC2=O` [CANDIDONE] and `CC(C)=CCc1c2c(c(O)c3c1O[C@H](c1ccccc1)[C@@H](O)C3=O)C=CC(C)(C)O2` [MUNDULINOL] are within 1.5-fold of each other in IC50: 23 µg/mL (≈ 65.3 µM) for the first, 25 µg/mL (≈ 61.5 µM) for the second.

First: CC(C)=CCc1c(O)c2c(c3c1OC(C)(C)C=C3)O[C@H](c1ccccc1)[C@@H](O)C2=O [ISOMUNDULINOL]
Second: COc1cc2c(cc1OC)[C@]1(O)C(=O)c3ccc4c(c3O[C@@H]1CO2)C=CC(C)(C)O4 [TEPHROSIN]
The IC50 of the first is 2-fold higher: 18 µg/mL (≈ 44.3 µM) for the first, 9.1 µg/mL (≈ 22.2 µM) for the second.

Compared with `COc1c(-c2coc3cc4c(cc3c2=O)CC(O)C(C)(C)O4)ccc2c1C=CC(C)(C)O2` (stereo unspecified) [MUNDULONE], `COc1c(-c2coc3cc4c(cc3c2=O)C=CC(C)(C)O4)ccc2c1C=CC(C)(C)O2` [MUNETONE] is 1.5-fold higher in IC50: 13 µg/mL (≈ 29.9 µM) for the first, 20 µg/mL (≈ 48 µM) for the second.

For `C=C(C)[C@H]1Cc2c(ccc3c2O[C@@H]2COc4cc(OC)c(OC)cc4[C@@H]2C3=O)O1` [ROTENONE], the IC50 was 0.7 µg/mL (≈ 1.77 µM).
